Published values of several laboratories.
Each line is one published result; the experiments were not run side by side.
Target: Fibroblast growth factor receptor 4 (FGFR4, Homo sapiens, UniProt P22455)

SMILES | test | setting | remaining binding [%]
COc1cnc(Nc2cccc(S(N)(=O)=O)c2)nc1N1CCN(c2ccccc2)CC1 | binding, competition with immobilised ligand | 1 µM | 98
c1cnn2ncc(-c3ccnc(N4CCC45COC5)n3)c2c1 | binding | 1 µM | 91
O=C(NCCCN1CCOCC1)c1ccc(Nc2ncc(Cl)c(-c3ccc(Cl)s3)n2)cc1 | binding, competition with immobilised ligand | 1 µM | 89
N[C@H]1CCN(c2nccc(-c3cnn4ncccc34)n2)C1 | binding | 1 µM | 100
C=CC(=O)N1CCC(C(=O)NCC(=O)N2CCN(c3nc(-c4cnc(N)nc4C(F)F)nc(N4CCOCC4)n3)CC2)CC1 | binding, competition with immobilised ligand | 1 µM | 100
C[C@@H]1CN(c2cc(-c3nn(C)c4ccc(OC5(C)CC5)cc34)ncn2)C[C@H](C)O1 | cell-free assay, competition with immobilised ligand | 1 µM | 100
Cc1cnn2ncc(-c3ccnc(N(C)C)n3)c2c1 | binding | 1 µM | 97
CS(=O)(=O)NCC[C@H](NC(=O)c1cncc2c1cnn2-c1ccc(F)cc1)c1ccnc(S(C)(=O)=O)c1 | cell-free assay, competition with immobilised ligand | 1 µM | 100
c1cncc(-c2cccc(Nc3nccc(NC4CCCCC4)n3)c2)c1 | binding, competition with immobilised ligand | 10 µM | 94
COc1cnc(Nc2cccc(S(N)(=O)=O)c2)nc1N1CCN(c2ccccc2)C(=O)C1 | binding, competition with immobilised ligand | 1 µM | 100
F[C@@H]1CCN(c2nccc(-c3cnn4ncccc34)n2)C1 | binding | 1 µM | 100
Cc1c(C(=O)O)cc(-c2ccc(C3CCNCC3)cc2)c2ccc(-c3ccc(C(F)(F)F)cc3)cc12 | cell-free assay, competition with immobilised ligand | 1 µM | 100
CCN1CCN(Cc2ccc(C(=O)Nc3ccc(C)c(Oc4ccc5c(c4)CC(=O)N5)c3)cc2C(F)(F)F)CC1 | binding, competition with immobilised ligand | 1 µM | 100
Cc1cnc(Nc2ccc(C(=O)N3CCC(N4CCCC4)CC3)cc2)nc1-c1cc2ccccc2s1 | binding, competition with immobilised ligand | 1 µM | 76
O=C(Nc1ccc(Oc2ccc(F)cc2)cc1)N1CCc2ncccc2[C@H]1c1ccc(F)cc1 | cell-free assay, competition with immobilised ligand | 1 µM | 95
CN(C)c1nccc(-c2cnn3ncccc23)n1 | binding | 1 µM | 100
CN([C@@H]1CCc2c(CC(=O)O)c3cc(S(C)(=O)=O)ccc3n2C1)S(=O)(=O)c1ccc(F)cc1 | cell-free assay, competition with immobilised ligand | 1 µM | 99
C[C@@H]1CCN(c2nccc(-c3cnn4ncccc34)n2)C1 | binding | 1 µM | 100
O=C(c1ccc(Nc2ncc(Cl)c(-c3ccc(Cl)s3)n2)cc1)N1CCC(N2CCCC2)CC1 | binding, competition with immobilised ligand | 1 µM | 60
O=C(Nc1c[nH]nc1C(=O)NC1CCNCC1)c1cc(F)cc(F)c1 | binding, competition with immobilised ligand | 1 µM | 100
CN(c1nccc(-c2cnn3ncccc23)n1)C1CC1 | binding | 1 µM | 99
CCc1ccccc1C(=O)Nc1n[nH]c2c(C)c(F)c(C3C(C#N)=C(C)N(C)C(C)=C3C#N)cc12 | cell-free assay, competition with immobilised ligand | 1 µM | 100
